Three compounds from ChEMBL document CHEMBL3098104, “Design, synthesis and preliminary SAR studies of novel N-arylmethyl substituted piperidine-linked aniline derivatives as potent HIV-1 NNRTIs” (Bioorg Med Chem, 2014) can be followed below.

The structures appear in SMILES notation.

Data set [1] has as its target Human immunodeficiency virus type 1 reverse transcriptase (Human immunodeficiency virus 1, UniProt Q72547). The data set can be described thus: Inhibition of wild-type HIV1 reverse transcriptase assessed as incorporation of biotin-labeled dUTP. Put shortly:
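HIV-1 RT enzyme assay with poly(A)·oligo(dT)15 as template-primer. Incorporation of digoxigenin- and biotin-labeled dUTP into DNA was read colorimetrically with the peroxidase substrate ABTS.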

Data set [2] deals with Human immunodeficiency virus 1. The data set can be described thus: Fold resistance, ratio of EC50 for HIV1 RES056 expressing K103N/Y181C mutant infected in human MT4 cells to EC50 for wild-type HIV1 3B infected in human MT4 cells. In kind it is functional. Put shortly: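 MTT protection assay in MT-4 cells run in parallel against the K103N/Y181C double mutant (RES056) and wild-type IIIB. Viability read 5 days after infection. Fold resistance = EC50 against the mutant divided by EC50 against IIIB. Median of two or three parallel assays.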

Data set [3] can be described thus: Selectivity index, ratio of CC50 for human MT4 cells to EC50 for HIV1 3B infected in human MT4 cells. The class given is toxicity, cell-based. The conditions noted are these: read-out: Ratio CC50/EC50. Put shortly:
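MT-4 cells at 6 × 10^5 cells/ml, in triplicate wells, infected with HIV-1 IIIB or mock-infected. Compounds added from 10× stocks at the start of infection. MTT viability read on day 5. SI = CC50 (mock-infected cells) / EC50 (IIIB). Median of two or three parallel assays.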

Data set [4] relates to Human immunodeficiency virus 2. Nature of the data set: Antiviral activity against HIV2 ROD infected in human MT4 cells assessed as inhibition of viral cytopathicity after 5 days by MTT assay. The class given is functional, organism-based. To be noted: Human immunodeficiency virus 2, ISOLATE ROD, MT4, 120 h. Put shortly: (§1)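 HIV-infected MT-4 cells were compared with mock-infected wells in triplicate. Exponentially growing cells were pelleted for 5 min at 1000 rpm and resuspended at 6 × 10^5 cells/ml. Compound was added at the start of infection from stocks at 10× final concentration. Viability was read by MTT five days post-infection. EC50 is the concentration giving 50% protection against virus-induced cytotoxicity, taken as the median of two or three parallel assays.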

A short description of data set [5]: Cytotoxicity against human MT4 cells assessed as cell viability after 5 days by MTT assay. In kind it is cell-based. Put shortly:
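Mock-infected MT-4 cells, from exponentially growing cultures pelleted and resuspended at 6 × 10^5 cells/ml, were run in triplicate wells alongside the infected series. Compound was added from 10× stocks at the start of the experiment. Viability was read by MTT after five days. CC50 is the concentration that lowers viability by 50%, taken as the median of two or three parallel assays.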
In general terms: Formazan colour is commonly taken as a measure of viable cells.

For data set [6], the system named is Human immunodeficiency virus 1. The data set can be described thus: Antiviral activity against HIV1 RES056 harboring reverse transcriptase K103N/Y181C mutant infected in human MT4 cells assessed as inhibition of viral cytopathicity after 5 days by MTT assay. The class given is functional, organism-based. To be noted: Human immunodeficiency virus 1, RES056, MT4, 120 h. Put shortly: (§2)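 MT-4 cells pelleted 5 min at 1000 rpm, resuspended at 6 × 10^5 cells/ml and plated. Compounds added from 10× stocks at the start, in triplicate wells, to HIV-infected and mock-infected cells in parallel. Viability read by MTT 5 days after infection. EC50 is 50% protection from virus-induced cytotoxicity. CC50 is 50% loss of viability in mock-infected cells. SI = CC50/EC50. Median of two or three parallel assays.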
Background: Damage to the host cells serves as the signal in cytopathic effect assays.

The subject of data set [7] is Human immunodeficiency virus 1. Nature of the data set: Antiviral activity against wild-type HIV1 3B infected in human MT4 cells assessed as inhibition of viral cytopathicity after 5 days by MTT assay. The class given is functional, organism-based. The conditions noted are these: Human immunodeficiency virus 1, 3B, MT4, 120 h. Put shortly: as §1
The nature of data set [8]: Selectivity index, ratio of CC50 for human MT4 cells to EC50 for HIV1 RES056 harboring reverse transcriptase K103N/Y181C mutant infected in human MT4 cells. The class given is toxicity, cell-based. The conditions noted are these: read-out: Ratio CC50/EC50. Put shortly:
as §2

By IC50 is commonly meant the concentration at which inhibition is half-maximal. The term EC50 denotes the concentration needed to bring the measured effect to its halfway point. The term CC50 denotes the concentration that lowers cell viability or growth by half.

Turning to `Cc1cc(C#N)cc(C)c1Oc1ccc([N+](=O)[O-])c(NC2CCN(Cc3ccc(S(C)(=O)=O)cc3)CC2)c1`, the IC50 in data set [1] was 0.36 µM. Also, the “Ratio EC50” value in data set [2] was over 10770. Also, in data set [3], the selectivity ratio was over 10800. Also, the results for the EC50 in data set [4], in data set [6] and in data set [7] were over 234 µM, over 234 µM and 0.022 µM, respectively. For the same compound, in data set [5], the CC50 at 120 h was over 234 µM.
For the compound `Cc1cc(C#N)cc(C)c1Oc1ccc(N)c(NC2CCN(Cc3ccc(S(N)(=O)=O)cc3)CC2)c1.Cl`, in data set [2], the “Ratio EC50” value came to 114. Moreover, the selectivity ratio in data set [8] came out at 4.4; in data set [3] it was 505. Further, the EC50 is over 22 µM in data set [4], 4.8 µM in data set [6] and 0.043 µM in data set [7]. The CC50 at 120 h in data set [5] is 22 µM.
As to `Cc1cc(C)c(Oc2ccc([N+](=O)[O-])c(NC3CCN(Cc4ccncc4)CC3)c2)c(C)c1`, in data set [2], the “Ratio EC50” value was over 258. For the same compound, the selectivity ratio in data set [8] was under 1; in data set [3], 258. In addition, the EC50 is over 21 µM in data set [4], over 21 µM in data set [6] and 0.082 µM in data set [7]. Moreover, the CC50 at 120 h in data set [5] came out at 21 µM.
